How the values were obtained:
[1] = test system: Rattus norvegicus; test: Effect of compound was measured on serum alpha-lipoprotein in male Dawley rats at the dose of 0.4 mmol/kg (day+10).; assay type: functional, organism-based
Outline: (§1)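 Male Sprague-Dawley rats (180-210 g) fed a high-cholesterol diet for 1 week before and throughout dosing. Groups of n = 6 were dosed orally twice daily for 14 days in 0.25% methylcellulose, with vehicle controls. Rats were fasted 16-18 h before orbital bleeds on days -1, +4, +7 and +10, and by aortic exsanguination on day +14. Serum α-lipoprotein cholesterol was measured by polyanionic precipitation, in mg/dL ± SD.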

[2] = test system: Rattus norvegicus; test: Effect of compound was measured on serum alpha-lipoprotein in male Dawley rats at the dose of 0.4 mmol/kg (day+4).; assay type: functional, organism-based; outline: as §1
[3] = test system: Rattus norvegicus; test: Effect of compound was measured on serum alpha-lipoprotein in male Dawley rats at the dose of 0.4 mmol/kg (day+7).; assay type: functional, organism-based; outline: as §1
[4] = test system: Rattus norvegicus; test: Effect of compound was measured on serum alpha-lipoprotein in male Dawley rats at the dose of 0.4 mmol/kg (day-1).; assay type: functional, organism-based; outline: as §1
[5] = test system: Rattus norvegicus; test: Effect of compound was measured on serum alpha-lipoprotein in male Dawley rats at the dose of 0.4 mmol/kg (day14).; assay type: functional, organism-based; outline: as §1
[6] = test system: Rattus norvegicus; test: Effect of compound was measured on serum total cholesterol in male Dawley rats at the dose of 0.4 mmol/kg (day+10).; assay type: functional, organism-based
Outline: (§2)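 Serum total cholesterol was measured enzymatically on a bichromatic analyzer. Serum was separated after clotting on ice (2000g, 10 min), held at 4 °C and assayed within 48 h. Rats were male Sprague-Dawley on a high-cholesterol diet, n = 6, dosed orally twice daily for 14 days in 0.25% methylcellulose (1.0 mL/100 g). They were fasted 16-18 h before each bleed. Results are in mg/dL ± SD.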

[7] = test system: Rattus norvegicus; test: Effect of compound was measured on serum total cholesterol in male Dawley rats at the dose of 0.4 mmol/kg (day+14).; assay type: functional, organism-based; outline: as §2
[8] = test system: Rattus norvegicus; test: Effect of compound was measured on serum total cholesterol in male Dawley rats at the dose of 0.4 mmol/kg (day+4).; assay type: functional, organism-based; outline: as §2
[9] = test system: Rattus norvegicus; test: Effect of compound was measured on serum total cholesterol in male Dawley rats at the dose of 0.4 mmol/kg (day+7).; assay type: functional, organism-based; outline: as §2
[10] = test system: Rattus norvegicus; test: Effect of compound was measured on serum total cholesterol in male Dawley rats at the dose of 0.4 mmol/kg (day-1).; assay type: functional, organism-based; outline: as §2
[11] = test system: Rattus norvegicus; test: Effect of compound was measured on serum total triglycerides in male Dawley rats at the dose of 0.4 mmol/kg (day+10).; assay type: functional, organism-based
Outline: (§3)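 Serum triglycerides were measured with an enzymatic triglyceride reagent on a bichromatic analyzer. Rats were male Sprague-Dawley (180-210 g) fed a high-cholesterol diet, n = 6 per group, dosed orally twice daily for 14 days in 0.25% methylcellulose or vehicle. They were fasted 16-18 h before blood collection on days -1, +4, +7, +10 (orbital plexus, light ether) and +14 (aorta). Analysis was repeated-measures ANOVA with Duncan's test.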

[12] = test system: Rattus norvegicus; test: Effect of compound was measured on serum total triglycerides in male Dawley rats at the dose of 0.4 mmol/kg (day+14).; assay type: functional, organism-based; outline: as §3
[13] = test system: Rattus norvegicus; test: Effect of compound was measured on serum total triglycerides in male Dawley rats at the dose of 0.4 mmol/kg (day+7).; assay type: functional, organism-based; outline: as §3
[14] = test system: Rattus norvegicus; test: Effect of compound was measured on serum total triglycerides in male Dawley rats at the dose of 0.4 mmol/kg (day-1).; assay type: functional, organism-based; outline: as §3
[15] = test system: Rattus norvegicus; test: Effect of compound on liver CH levels in male Dawley rats at the dose of 0.4 mmol/kg; assay type: functional; set-up: unit: g/100 g wet liver
Outline: (§4)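 Male Sprague-Dawley rats (180-210 g) were kept on a high-cholesterol diet for 1 week before and throughout treatment. Groups of n = 6 received drug in 0.25% methylcellulose orally twice daily for 14 days, or vehicle. After a 16-18 h fast, livers were excised at day +14 and homogenized in 0.1 M Tris-HCl pH 7.2 with 1.15% KCl. Lipids were extracted from 25% w/v homogenate and reported as g/100 g wet liver ± SD; groups compared by ANOVA and Duncan's test.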

[16] = test system: Rattus norvegicus; test: Effect of compound on liver TG levels in male Dawley rats at the dose of 0.4 mmol/kg; assay type: functional; set-up: unit: g/100 g wet liver; outline: as §4
[17] = Effect of compound was measured on serum heparin-MnCl2 precipated ipoprotein Dawley rats at 0.4 mmol/kg dose(day+10).; assay type: functional
Outline: (§5)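 Cholesterol-fed male Sprague-Dawley rats, n = 6 per group, given compound or 0.25% methylcellulose orally twice daily for 14 days, and fasted 16-18 h before each bleed (days -1, +4, +7, +10, +14). Heparin-MnCl2 precipitable lipoprotein cholesterol was taken as serum total cholesterol minus α-lipoprotein cholesterol. It is reported as a ratio to α-LP cholesterol ± SD. Analysis was ANOVA with repeated measures and Duncan's test.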

[18] = Effect of compound was measured on serum heparin-MnCl2 precipated ipoprotein Dawley rats at 0.4 mmol/kg dose(day+4).; assay type: functional; outline: as §5
[19] = Effect of compound was measured on serum heparin-MnCl2 precipated ipoprotein Dawley rats at 0.4 mmol/kg dose(day+7).; assay type: functional; outline: as §5
[20] = Effect of compound was measured on serum heparin-MnCl2 precipated ipoprotein Dawley rats at 0.4 mmol/kg dose(day-1).; assay type: functional; outline: as §5
[21] = test system: Rattus norvegicus; test: Effect of compound was measured on serum total triglycerides in male Dawley rats at the dose of 0.4 mmol/kg (day+4).; assay type: functional, organism-based; outline: as §3
[22] = Effect of compound on liver to body weight ratio in male Dawley rats at the dose of 0.4 mmol/kg; assay type: functional
Outline: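 Male Sprague-Dawley rats (180-210 g) were kept on a cholesterol-rich diet and dosed orally twice daily for 14 days in 0.25% methylcellulose; vehicle controls received the same; n = 6 per group. After a 16-18 h fast, rats were exsanguinated at day +14. Livers were removed, rinsed in ice-cold buffer, blotted and weighed, and related to body weight. Data were analysed by repeated-measures ANOVA with Duncan's multiple range test.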

[23] = Effect of compound was measured on serum heparin-MnCl2 precipated ipoprotein Dawley rats at 0.4 mmol/kg dose(day+14).; assay type: functional; outline: as §5

SMILES | alpha-lipoprotein cholesterol [1] | alpha-lipoprotein cholesterol [2] | alpha-lipoprotein cholesterol [3] | alpha-lipoprotein cholesterol [4] | alpha-lipoprotein cholesterol [5] | serum total cholesterol [6] | serum total cholesterol [7] | serum total cholesterol [8] | serum total cholesterol [9] | serum total cholesterol [10] | Serum total triglycerides [11] | Serum total triglycerides [12] | Serum total triglycerides [13] | Serum total triglycerides [14] | Liver CH levels [15] | Liver TG [16] | Ratio [17] | Ratio [18] | Ratio [19] | Ratio [20] | further results
NC1=C(O)C(=O)C(c2ccc(Cl)cc2)O1 (stereo unspecified) | 43.7 mg/dL | 33.2 mg/dL | 43 mg/dL | 43.8 mg/dL | 38.8 mg/dL | 344 mg/dL | 278 mg/dL | 138 mg/dL | 252 mg/dL | 193 mg/dL | 158 mg/dL | 119 mg/dL | 128 mg/dL | 179 mg/dL | 4.03 | 2.8 | 7.13 | 3.43 | 5.59 | 3.65 | Serum total triglycerides [21]: 147 mg/dL; Ratio [22]: 4.1; Ratio [23]: 6.31
O=C1OC(c2ccc(Cl)cc2)C(=O)C1=O (stereo unspecified) | 29 mg/dL | 32 mg/dL | 30.5 mg/dL | 40.3 mg/dL | 34.2 mg/dL | 356 mg/dL | 217 mg/dL | 205 mg/dL | 377 mg/dL | 250 mg/dL | 151 mg/dL | 105 mg/dL | 164 mg/dL | 268 mg/dL | 4.9 | 3.76 | 11.9 | 5.63 | 12.6 | 5.76 | Serum total triglycerides [21]: 198 mg/dL; Ratio [22]: 4; Ratio [23]: 5.75

Reference: ChEMBL document CHEMBL1121938, “Hypocholesterolemic and antiaggregatory properties of 2-hydroxytetronic acid redox analogues an their relationship to clofibric acid” (1982)
